Sampled rows, rich in hits. Any-hit rate of the full collection: about 2.6%.
Wnt bcat act: activators of Wnt/beta-catenin signaling; Wnt/beta-catenin reporter cell assay, activator, plate reader; activation, % at 9.35 µM; actives 1.2% (n = 300,000); in the data active = activation above about 30%, passing the limit was not always enough; inconclusive = no clear call, values can overlap the other calls;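 note: 0% = neutral control wells and 100% = positive control wells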
Xi reactivation: X-chromosome reactivation activator | actives 0.055% (n = 360,000) | activation, % at 7.58 µM | XiGFP mouse fibroblasts, % GFP-positive cells imaging, 3 d; cells co-treated with 5-aza-dC sensitizer; scaled so ellipticine positive control = 100%;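 active = mean normalized replicate activation at least 10% and every replicate at or above 10%; inconclusive = only one of the two criteria met; inactive = mean below 10% and not all replicates reach 10%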;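 note: 0% = median of on-plate neutral control wells and 100% = ellipticine 6 µM median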
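System: SV40-immortalized XiGFP fibroblast cells, line 68-5-11 / Incubation: 3-day compound exposure, then 15 min fixation at room temperature / Compound: single concentration per compound, delivered by pin transfer / Buffer or medium: DMEM plus 5-aza-dC sensitizer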
MITF act: increases MITF-driven TRPM1 promoter luciferase signal. actives 0.75% (n = 300,000). AID 588334. SK-MEL-5 TRPM1-promoter luciferase, 24 h; % of positive control, neutral wells = 0. activation, % at 12.5 µM;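 active = mean activation of at least 80% with every replicate also reaching 80%; inconclusive = mean reaches 80% but some replicate falls short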;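 note: 0% = neutral control wells and 100% = parthenolide positive control wells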
Vif imaging: blocks HIV Vif function. HEK293T cells, Vif self-association by quenched fluorescence, imaging, 24 h. inhibition, % at 7.49 µM. actives 0.35% (n = 340,000); in the data active = inhibition above about 50%, passing the limit was not always enough; inconclusive = no clear call, values can overlap the other calls; inactive = below about 31%
esBAF inh: inhibitors of esBAF chromatin remodeling in mouse ES cells; Bmi1-luciferase knock-in reporter, 24 h; 100% = twice the neutral-well signal; reporter increase, % at 12.5 µM; actives 2% (n = 350,000); AID 602393; in the data active = activation above about 40%; inconclusive = no clear call, values can overlap the other calls;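 note: 0% = median of the plate's neutral control wells and 100% = double that signal; a rise in the Bmi1 reporter signal indicates esBAF inhibition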
An asterisk follows results filed as active.

How did O=C(C1CCC1)N1CC[C@@H]2[C@H]1c1cc(Br)ccc1N[C@@H]2CO do in these assays?
Xi reactivation: 0

How did Cc1cc(NC(C)c2ccccc2)n2ncc(-c3ccccc3)c2n1 (centres undefined) do in these assays?
Wnt bcat act: 27; Xi reactivation: 0; MITF act: 122*; Vif imaging: 2; esBAF inh: 59*

Results for O=C(C1CCC1)N1CC(=O)N2[C@H](CO)[C@H](c3ccc(C#Cc4cccc(F)c4)cc3)[C@H]2C1 ?
Xi reactivation: 0

What do the screens show for `COc1cc(NC(=O)c2ccc3c(c2)OCO3)ccc1NC(=O)C(C)C`?
Wnt bcat act: 1; Vif imaging: 3; esBAF inh: 52*

What do the screens show for `CCOc1ccc2nc(SCC#N)c(C#N)cc2c1`?
Wnt bcat act: 82*; MITF act: -6; Vif imaging: 3; esBAF inh: -8

What do the screens show for `Cc1ccc(N(C(=O)c2csnn2)C(C(=O)NC2CCCC2)c2ccccn2)cc1` (centres undefined)?
Wnt bcat act: 0; Xi reactivation: 0; Vif imaging: 56*; esBAF inh: 2

How did COCc1cn(CC[C@@H]2CC[C@@H](NC(=O)Cc3cccnc3)[C@H](CO)O2)nn1 do in these assays?
Xi reactivation: -1; esBAF inh: 0

Results for CN1C(=O)c2cc(NC(=O)Cc3cccs3)ccc2OC[C@H]2O[C@@H](CC(=O)NCC3CC3)CC[C@H]21 ?
Xi reactivation: 0; esBAF inh: -4

What do the screens show for `CCS(=O)(=O)N1CC(=O)N2[C@H](CO)[C@@H](c3ccc(C#Cc4ccc(F)cc4)cc3)[C@@H]2C1`?
Xi reactivation: 0

What do the screens show for `COc1ccc(CNC(=O)C2CC(c3cccc([N+](=O)[O-])c3)=NO2)cc1` (centres undefined)?
Wnt bcat act: 16; Xi reactivation: 0; MITF act: 49; esBAF inh: 54*

What do the screens show for `COc1ccc2c3c(n(C)c2c1)[C@H](CO)N(CC1CCCCC1)CC31CN(C(C)=O)C1`?
Xi reactivation: 0

How did CSc1nc2ccc(NC(=O)c3cccs3)cc2s1 do in these assays?
Wnt bcat act: 20; Xi reactivation: 0; MITF act: 90*; Vif imaging: -15; esBAF inh: 78*

Results for Cc1cc(C(=O)OCC(=O)Nc2c(F)cccc2F)c(C)n1-c1ccccc1 ?
Wnt bcat act: 14; Xi reactivation: 0; MITF act: 28; Vif imaging: -12; esBAF inh: 48*

How did O=C(COc1ccc2ccccc2c1)NNC(=O)c1ccccc1 do in these assays?
Wnt bcat act: 0; Xi reactivation: 0; MITF act: 2; Vif imaging: -5; esBAF inh: -2

Results for COc1ccc(C(C#N)=Cc2ccc(NC(C)=O)cc2)cc1 ?
Wnt bcat act: -2; Xi reactivation: 0; MITF act: 44; Vif imaging: 10; esBAF inh: 21

How did O=C(Nc1ccccc1)C1=C[C@@H](C2CC2)C[C@@H](OCc2ccc(CO)cc2)O1 do in these assays?
Wnt bcat act: inconclusive; Xi reactivation: 0; MITF act: 5; Vif imaging: -4; esBAF inh: 60*

Results for CCC(C)c1ccc(NC(=S)NCc2cccs2)cc1 (centres undefined) ?
MITF act: 17; Vif imaging: -5; esBAF inh: 8

What do the screens show for `COc1ccccc1C1CC(c2cccs2)=Nc2ccccc2S1` (centres undefined)?
Wnt bcat act: 41*; MITF act: 3; Vif imaging: 4; esBAF inh: 53*

How did COc1ccc(S(=O)(=O)N(C)C[C@@H]2Oc3ccc(N(C)C)cc3CC(=O)N([C@H](C)CO)C[C@H]2C)cc1 do in these assays?
Xi reactivation: 0; esBAF inh: 4

What do the screens show for `COc1ccc2oc(C(=O)c3ccccc3)c(N)c2c1`?
Wnt bcat act: 74*

Results for Cc1ccccc1OCC(=O)O/N=C(\N)Cc1cccs1 ?
MITF act: 44; Vif imaging: -5; esBAF inh: 32

What do the screens show for `CCOC(=O)c1cnc2c(-c3ccccc3)cnn2c1C`?
Wnt bcat act: 56*; Xi reactivation: 0; MITF act: 73; Vif imaging: 2

Assay outcomes (PubChem BioAssay)
